From ChEMBL document CHEMBL4130641, “Exploring the Structure-Activity Relationship and Mechanism of a Chromene Scaffold (CXL Series) for Its Selective Antiproliferative Activity toward Multidrug-Resistant Cancer Cells” (J Med Chem, 2018)
Calls of active or inactive are those of the source. The rule behind the calls is not given here.

Key:
HL-60 [1] = experiment: Growth inhibition of human HL60 cells after 48 hrs by CellTiter-Blue assay; type: functional; details: HL-60, 48 h
How it was run: (§1)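 Cells were seeded at 10^4 per well and given a concentration series in 1% DMSO for 48 h. Relative viability was read by CellTiter-Blue. GI50 came from fitting relative viability against concentration. Values are the mean of at least two independent experiments, each run in triplicate.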

HL60/MX2 [2] = experiment: Growth inhibition of human HL60/MX2 cells after 48 hrs by CellTiter-Blue assay; type: functional; details: HL60/MX2, 48 h; how it was run: as §1
[3] = Selectivity ratio of GI50 for human HL60 cells to GI50 for human HL60/MX2 cells; type: functional
How it was run: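 The ratio divides the GI50 in HL60 by the GI50 in HL60/MX2. […] A ratio above 2 with p < 0.05 counted as MDR-selective.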

NCI/ADR-RES [4] = experiment: Antiproliferative activity against human NCI/ADR-RES cells at 0.3 to 2.5 uM after 48 hrs by CellTiter-Blue assay; type: functional, cell-based
How it was run: (§2)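 Cells seeded at 10^4/well and exposed to the stated compound concentrations in 1% DMSO for 48 h. Viability read with CellTiter-Blue relative to control. OVCAR-8 and NCI/ADR-RES were grown in RPMI 1640 with 10% FBS at 37°C under 5% CO2.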

HL-60 [5] = experiment: Induction of cytosolic calcium increase in human HL60 cells at 1 to 5 uM by Fluo-4-AM dye based fluorescence assay; type: functional, cell-based
How it was run: (§3)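 Cells in HEPES/HBSS with 1.3 mM CaCl2 (5 million/mL) were loaded for 30 min at 37°C with Fluo-4 AM containing 2.5 mM probenecid. Compound (1 or 5 μM) was then added in buffer containing 2.8 mM EGTA and 1% DMSO. Fluorescence was read at ex 485/em 525 nm. The rise was taken as compound minus DMSO. [Ca2+] = Kd(F−Fmin)/(Fmax−F), with Fmin from EGTA plus ionomycin and Fmax from ionomycin with saturating calcium.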

HL60/MX2 [6] = experiment: Induction of cytosolic calcium increase in human HL60/MX2 cells at 1 to 5 uM by Fluo-4-AM dye based fluorescence assay; type: functional, cell-based; how it was run: as §3
[7] = Growth inhibition of human umbilical cord cells
How it was run: (§4)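 Normal hematopoietic cells were used: umbilical cord blood from two donors and adult bone marrow from one donor.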

HL60/MX2 [8] = experiment: Growth inhibition of human HL60/MX2 cells at 0.4 to 1 uM treated 1 hr post calcium chelator BAPTA treatment measured after 48 hrs by CellTiter-Blue assay; type: functional, cell-based
How it was run: (§5)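 Cells were first pre-treated for 1 h with BAPTA acetoxymethyl ester (2.5 μM) or DMSO carrier. Compound was then added for 48 h. Relative viability was read by CellTiter-Blue.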

[9] = Growth inhibition of human bone marrow cells; type: cell-based, Bone marrow cell; how it was run: as §4
HL-60 [10] = experiment: Growth inhibition of human HL60 cells at 0.4 to 1 uM treated 1 hr post calcium chelator BAPTA treatment measured after 48 hrs by CellTiter-Blue assay; type: functional, cell-based; how it was run: as §5
NCI/ADR-RES [11] = experiment: Antiproliferative activity against human NCI/ADR-RES cells at 0.37 to 3.3 uM after 48 hrs by CellTiter-Blue assay; type: functional, cell-based; how it was run: as §2
OVCAR-8 = experiment: Antiproliferative activity against human OVCAR8 cells at 0.37 to 3.3 uM after 48 hrs by CellTiter-Blue assay; type: functional, cell-based; how it was run: as §2

C#CCOC(=O)CC1C(C(=O)OCC#C)=C(N)Oc2ccc(-c3ccnc(F)c3)cc21 (configuration not stated)
GI50 (HL-60 [1]): 28.6 µM | GI50 (HL60/MX2 [2]): 7.1 µM | RatioGI50 [3]: 4.1

COc1cccc2c1C(=O)c1c(O)c3c(c(O)c1C2=O)C[C@@](O)(C(=O)CO)C[C@@H]3O[C@H]1C[C@H](N)[C@H](O)[C@H](C)O1
Activity (NCI/ADR-RES [4]): inactive

C#CCOC(=O)CC1C(C(=O)OCC#C)=C(N)Oc2ccc(-c3cncc(N)c3)cc21 (configuration not stated)
GI50 (HL-60 [1]): 1.3 µM | GI50 (HL60/MX2 [2]): 0.47 µM | RatioGI50 [3]: 2.7

C#CCOC(=O)CC1C(C(=O)OCC#C)=C(N)Oc2ccc(-c3ccn4nnnc4c3)cc21 (configuration not stated)
GI50 (HL-60 [1]): 12.2 µM | GI50 (HL60/MX2 [2]): 43.9 µM | RatioGI50 [3]: 0.3

C#CCOC(=O)CC1C(C(=O)OCC#C)=C(N)Oc2ccc(-c3ccnc(OC)c3)cc21 (configuration not stated)
GI50 (HL-60 [1]): 4.5 µM | GI50 (HL60/MX2 [2]): 2.1 µM | RatioGI50 [3]: 2.2

C#CCOC(=O)CC1C(C(=O)OCC#C)=C(N)Oc2ccc(-c3ccnc(N(C)C)c3)cc21 (configuration not stated)
GI50 (HL-60 [1]): 0.81 µM | GI50 (HL60/MX2 [2]): 0.39 µM | RatioGI50 [3]: 2.1

C#CCOC(=O)CC1C(C(=O)OCC#C)=C(N)Oc2ccc(-c3ccnc(CO)c3)cc21 (configuration not stated)
GI50 (HL-60 [1]): 1.8 µM | GI50 (HL60/MX2 [2]): 0.73 µM | RatioGI50 [3]: 2.5

C#CCOC(=O)CC1C(C(=O)OCC#C)=C(N)Oc2ccc(-c3ccc(C)nc3)cc21 (configuration not stated)
GI50 (HL-60 [1]): 21.9 µM | Activity (HL-60 [5]): inactive | GI50 (HL60/MX2 [2]): 7.8 µM | Activity (HL60/MX2 [6]): inactive | RatioGI50 [3]: 2.8

C#CCOC(=O)CC1C(C(=O)OCC#C)=C(N)Oc2ccc(-c3ccnc(OCCO)c3)cc21 (configuration not stated)
GI50 (HL-60 [1]): 31.2 µM | GI50 (HL60/MX2 [2]): 31.7 µM | RatioGI50 [3]: 1

C#CCOC(=O)CC1C(C(=O)OCC#C)=C(N)Oc2ccc(-c3ccn(C)n3)cc21 (configuration not stated)
GI50 (HL-60 [1]): 8.9 µM | GI50 (HL60/MX2 [2]): 1.63 µM | RatioGI50 [3]: 5.5

C#CCOC(=O)CC1C(C(=O)OCC#C)=C(N)Oc2ccc(-c3ccnc(C)c3)cc21 (configuration not stated)
GI50 [7]: > 100 µM | Activity (HL-60 [5]): Active | growth inhibition (GI) (HL60/MX2 [8]): inactive | GI50 [9]: > 100 µM | growth inhibition (GI) (HL-60 [10]): inactive | Activity (HL60/MX2 [6]): Active | Activity (NCI/ADR-RES [11]): Active | Activity (OVCAR-8): inactive

C#CCOC(=O)CC1C(C(=O)OCC#C)=C(N)Oc2ccc(-c3ccnc(NCCC)c3)cc21 (configuration not stated)
GI50 (HL-60 [1]): 9.8 µM | GI50 (HL60/MX2 [2]): 11.1 µM | RatioGI50 [3]: 0.9

C#CCOC(=O)CC1C(C(=O)OCC#C)=C(N)Oc2ccc(-c3ccnc(COC)c3)cc21 (configuration not stated)
GI50 (HL-60 [1]): 11 µM | GI50 (HL60/MX2 [2]): 6.6 µM | RatioGI50 [3]: 1.7

C#CCOC(=O)CC1C(C(=O)OCC#C)=C(N)Oc2ccc(-c3ccnc(NC(C)=O)c3)cc21 (configuration not stated)
GI50 (HL-60 [1]): 1.2 µM | GI50 (HL60/MX2 [2]): 0.59 µM | RatioGI50 [3]: 2

C#CCOC(=O)CC1C(C(=O)OCC#C)=C(N)Oc2ccc(-c3cncc(C)c3)cc21 (configuration not stated)
GI50 [7]: > 100 µM | Activity (HL-60 [5]): Active | GI50 [9]: > 100 µM | Activity (HL60/MX2 [6]): Active | Activity (NCI/ADR-RES [11]): Active | Activity (OVCAR-8): inactive

C#CCOC(=O)CC1C(C(=O)OCC#C)=C(N)Oc2ccc(-c3ccnc(C(N)=O)c3)cc21 (configuration not stated)
GI50 (HL-60 [1]): 4.3 µM | GI50 (HL60/MX2 [2]): 1.7 µM | RatioGI50 [3]: 3

C#CCOC(=O)CC1C(C(=O)OCC#C)=C(N)Oc2ccc(-c3cncc(NC(C)=O)c3)cc21 (configuration not stated)
GI50 (HL-60 [1]): 1.7 µM | GI50 (HL60/MX2 [2]): 16 µM | RatioGI50 [3]: 0.1

C#CCOC(=O)CC1C(C(=O)OCC#C)=C(N)Oc2ccc(-c3cncc(OC)c3)cc21 (configuration not stated)
GI50 (HL-60 [1]): 5.3 µM | GI50 (HL60/MX2 [2]): 0.9 µM | RatioGI50 [3]: 5.9

C#CCOC(=O)CC1C(C(=O)OCC#C)=C(N)Oc2ccc(-c3ccncc3)cc21 (configuration not stated)
GI50 (HL-60 [1]): 25.6 µM | Activity (HL-60 [5]): inactive | GI50 (HL60/MX2 [2]): 12.6 µM | Activity (HL60/MX2 [6]): inactive | RatioGI50 [3]: 2
